Reference: article PMC4428392 (Anti-Cancer Agents in Medicinal Chemistry, 2014)
Read-outs that look alike come from different tables or passages of the source.

Experiments:
Format in all cases: cell-based, Human
HCT-116 cells = assay: Cell cycle assay by flow cytometry; details: data not shown
NCI-H460 = assay: MTT cytotoxicity assay in normoxia and hypoxia, NCI-H460; details: Homo sapiens
Procedure, shortened: (§1)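 MCF-7 and HCT-116 were grown in DMEM; NCI-H460 in RPMI 1640 plus 10 mM HEPES; all media had 10% FBS, pyruvate and 1.5 g/L bicarbonate. Cells were seeded at 20000/well and grown 24 h at 20% O2, 5% CO2, 37 °C. Serial compound concentrations were then given for 24 h in normoxia, or for 6 h hypoxia (3% O2) followed by 18 h normoxia. MTT was read at 545 nm. IC50 came from linear regression of % inhibition versus log concentration, and HCR = IC50 normoxia/IC50 hypoxia.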

HCT-116 = assay: MTT cytotoxicity assay in normoxia and hypoxia, HCT-116; details: for HCR = hypoxic cytotoxicity ratio IC50 (aerobic)/IC50 (hypoxic): HCT-116; for IC50: Homo sapiens
Procedure, shortened: as §1

[1] = tested on: co-cultured HUVECs and fibroblasts; assay: In vitro tube formation test; details: 2 μM, 11 days
Procedure, shortened: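 HUVECs were co-cultured with fibroblasts for 11 days in basal medium, solvent-control medium (0.2% DMSO), or solvent medium with test compound at 2 or 20 μM. Medium ± compound was renewed every 3 days, and suramin served as the kit positive control. HUVECs were stained with anti-CD31, and tube area, length, joints and paths were measured by image analyzer over 5 fields. Quadruplicate wells; mean ± SEM, n=4.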

[2] = NCI-H460, 24 h, read-out: Cytotoxicity (IC50) NCI-H460 N
[3] = NCI-H460, read-out: Cytotoxicity (IC50) NCI-H460 H
[4] = HCT-116, 24 h, read-out: Cytotoxicity (IC50) HCT-116 N
[5] = HCT-116, read-out: Cytotoxicity (IC50) HCT-116 H
[6] = HCT-116, read-out: Cytotoxicity (IC50), cell kill under hypoxia

With “1,2,4-benzotriazine-1-oxide [Compound 1]” the “effect on HCT-116 cell cycle (G2/M accumulation)” value (HCT-116 cells) was “invalid”.
In the case of NCCNc1n[n+]([O-])c2ccccc2[n+]1[O-] [Compound 8a, N^1-(1,4-Dioxido-1,2,4-benzotriazine-3-yl)-1,2-ethanediamine], the IC50 (NCI-H460; [2]) is reported as 18.7 ± 2.7 µM, the IC50 (NCI-H460; [3]) is reported as 10.1 ± 3.7 µM and the “HCR = hypoxic cytotoxicity ratio IC50 (aerobic)/IC50 (hypoxic)” value (“HCR = hypoxic cytotoxicity ratio IC50” for short) (HCT-116) is reported as 1.8. It also gave an IC50 (HCT-116; [4]) of 40.3 ± 14.6 µM, an IC50 (HCT-116; [5]) of 22.4 ± 9.7 µM and an IC50 (HCT-116; [6]) of 22.4 µM.
With NCCCNc1n[n+]([O-])c2ccccc2[n+]1[O-] [Compound 8b, N^1-(1,4-Dioxido-1,2,4-benzotriazine-3-yl)-1,3-propanediamine] the IC50 (NCI-H460; [2]) was 95.6 ± 33.9 µM, the IC50 (NCI-H460; [3]) was 79.5 ± 26.6 µM and the “HCR = hypoxic cytotoxicity ratio IC50” value (HCT-116) was 1.7. For the same compound, the IC50 (HCT-116; [4]) was 90.4 ± 3.5 µM, the IC50 (HCT-116; [5]) was 54.8 ± 8 µM and the IC50 (HCT-116; [6]) was 54.8 µM.
With NCCCCCNc1n[n+]([O-])c2ccccc2[n+]1[O-] [Compound 8d, N^1-(1,4-Dioxido-1,2,4-benzotriazine-3-yl)-1,5-pentanediamine] the IC50 (NCI-H460; [2]) was 101 ± 38.9 µM, the IC50 (NCI-H460; [3]) was 83.4 ± 33.8 µM and the “HCR = hypoxic cytotoxicity ratio IC50” value (HCT-116) was 1.7. The IC50 (HCT-116; [4]) was 93.7 ± 20 µM, the IC50 (HCT-116; [5]) was 55.3 ± 7.5 µM and the IC50 (HCT-116; [6]) was 55.3 µM.
For NCCCCCCNc1n[n+]([O-])c2ccccc2[n+]1[O-] [Compound 8e, N^1-(1,4-Dioxido-1,2,4-benzotriazin-3-yl)-1,6-hexanediamine], the IC50 (NCI-H460; [2]) was 104 ± 15.1 µM, the IC50 (NCI-H460; [3]) was 68.7 ± 15.1 µM and the “HCR = hypoxic cytotoxicity ratio IC50” value (HCT-116) was 1.5. For the same compound, the IC50 (HCT-116; [4]) was 91.2 ± 16.2 µM, the IC50 (HCT-116; [5]) was 62.9 ± 11 µM and the IC50 (HCT-116; [6]) was 62.1 µM.
With NCCCCCCCNc1n[n+]([O-])c2ccccc2[n+]1[O-] [Compound 8f, N^1-(1,4-Dioxido-1,2,4-benzotriazine-3-yl)-1,7-heptanediamine] the IC50 (NCI-H460; [2]) was 79.4 ± 22.6 µM, the IC50 (NCI-H460; [3]) was 42.8 ± 8.3 µM and the “HCR = hypoxic cytotoxicity ratio IC50” value (HCT-116) was 1.9. The IC50 (HCT-116; [4]) was 78.3 ± 4.9 µM, the IC50 (HCT-116; [5]) was 40.8 ± 4.3 µM and the IC50 (HCT-116; [6]) was 40.8 µM.
For NCCCCCCCCNc1n[n+]([O-])c2ccccc2[n+]1[O-] [Compound 8g, N^1-(1,4-Dioxido-1,2,4-benzotriazine-3-yl)-1,8-octanediamine], the IC50 (NCI-H460; [2]) was 82.7 ± 20.4 µM, the IC50 (NCI-H460; [3]) was 45.8 ± 6.1 µM and the “HCR = hypoxic cytotoxicity ratio IC50” value (HCT-116) was 2.2. For the same compound, the IC50 (HCT-116; [4]) was 97 ± 8.7 µM, the IC50 (HCT-116; [5]) was 44.8 ± 6 µM and the IC50 (HCT-116; [6]) was 44.8 µM. The “reduction of areas, lengths, paths and joints of tube formation” value [1] was 31-40%.
